TAAR1 agonist: human TAAR1 agonism. CHO RD-HGA16 TAAR1, Fluo-8 calcium fluorescence; vehicle wells 0%, saturating PEA agonist 100%. Q96RJ0. AID 624467. 0.99% of 360,000 active. activation, % at 3 µM;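 active = activation above the mean activation of all test compounds in the run plus 3 SD, cut at about 38% in these data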
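Signal – calcium-sensitive Fluo-8 signal, excitation 470-495, emission 515-575 nm · System – RD-HGA16 (CHO) cells co-expressing Gα16 and hTAAR1 · Incubation – 17-24 h seeding, 75 min 37 °C dye, 30 min RT · Compound dosing – 3 µM single concentration · Repeats – no replicates (n 1)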
GPR7 antagonist: blocks human GPR7 receptor signaling. P48145. GPR7-expressing cells, fluorescence antagonist assay. inhibition, % at 4.4 µM. 1.1% of 290,000 active. AID 1861; in the data active = inhibition above about 16%, passing the limit was not always enough;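 also: cells stimulated with the agonist NPW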
OX1R antag-1: blocks the human orexin 1 receptor. O43613. CHO/OX1R cells, Fluo-8 calcium fluorescence, orexin A. inhibition, % at 5 µM. 0.43% of 330,000 active. AID 434989;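 active = inhibition above its plate's threshold, mean inhibition of all tested compounds on the plate plus 3 SD, cut at about 37% in these data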
Target sequence (O43613 whole entry, looked up): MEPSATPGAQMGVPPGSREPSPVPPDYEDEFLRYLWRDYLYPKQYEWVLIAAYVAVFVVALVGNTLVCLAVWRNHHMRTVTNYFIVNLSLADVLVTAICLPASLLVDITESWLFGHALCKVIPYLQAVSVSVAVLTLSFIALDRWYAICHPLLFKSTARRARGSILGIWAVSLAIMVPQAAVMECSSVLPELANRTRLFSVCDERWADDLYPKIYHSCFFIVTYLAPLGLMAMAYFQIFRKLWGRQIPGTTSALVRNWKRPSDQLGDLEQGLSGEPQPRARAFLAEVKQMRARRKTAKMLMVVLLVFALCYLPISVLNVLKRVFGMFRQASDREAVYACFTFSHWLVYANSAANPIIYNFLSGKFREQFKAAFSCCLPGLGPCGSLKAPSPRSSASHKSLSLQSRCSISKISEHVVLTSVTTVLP
TAAR1 antagonist: antagonists of human TAAR1 | Q96RJ0 | CHO RD-HGA16 TAAR1, Fluo-8 calcium fluorescence, antagonist | inhibition, % at 3 µM | 1.5% of 360,000 active | AID 624466;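 active = inhibition above a per-plate cutoff, the mean inhibition of test compounds on that plate plus 3 SD, cut at about 49% in these data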
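Test system – hTAAR1-expressing CHO RD-HGA16 cells, Gα16-coupled · Reagent – β-PEA at EC80 concentration, post-compound challenge · Compound dosing – 3 µM, single point · Timing – 140 s kinetic read after compound, 140 s after agonist · Detection – Fluo-8 intracellular calcium dye fluorescence, real-time kinetic reads · Control set – DMSO and EC80 PEA controls · Repeats – n of 1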
CHO parental Ca: signal in parental CHO cells, OX1R antagonist counter-screen; 0.63% of 330,000 active; parental CHO-K1, ATP-induced calcium, Fluo-8 fluorescence; AID 463079; inhibition, % at 5.6 µM;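 active = inhibition above that plate's mean sample inhibition plus 3 SD, cut at about 26% in these data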
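Measured by: calcium-sensitive Fluo-8 fluorescence / Test system: CHO parental line / Controls: ATP-challenged DMSO wells low, unchallenged DMSO wells high / Measure: % inhibition / Compound: single nominal dose of 5.6 µM per compound / Replicates: single well per compound, no replicates / Reagent: ATP as calcium-mobilizing challenge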
OX1R antag-2: antagonists of human orexin 1 receptor (OX1R); AID 485270; 1.8% of 330,000 active; OX1R-expressing cells, FRET antagonist read-out; inhibition, % at 6.6 µM; O43613; in the data active = inhibition mostly above about 38%, no sharp cut-off; inactive = mostly below about 40%
TAAR1 ag confirm: confirmation of human TAAR1 agonists. activation, % at 3 µM. 82% of 2,400 active. CHO RD-HGA16 TAAR1, Fluo-8 calcium fluorescence; scaled: DMSO 0%, maximal phenethylamine 100%. AID 651783. shares compounds with TAAR1 agonist;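 active = activation above a cutoff set at the run's mean compound activation plus 3 SD, cut at about 39% in these data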
Ga16 ag counter: counter-screen for TAAR1 agonists: nonselective agonists in parental cells; shares compounds with TAAR1 agonist; CHO-Ga16 parental, Fluo-8 calcium fluorescence; normalized to maximal ATP response, DMSO zero; activation, % at 3 µM; 50% of 2,400 active; AID 651787;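 active = activation above the run cutoff, the mean activation over all tested wells plus 3 SD, cut at about 12% in these data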
TAAR1 desensitize: counter-screen for human TAAR1 agonists: agonists that desensitize TAAR1. shares compounds with TAAR1 agonist. CHO RD-HGA16 hTAAR1, Fluo-8 calcium, beta-PEA response inhibition. inhibition, % at 3 µM. 46% of 2,400 active. AID 651951;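 active = inhibition above the run cutoff, the mean inhibition of all test compounds plus 3 SD, cut at about 49% in these data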;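 also: beta-PEA stimulus applied at its EC80; loss of beta-PEA calcium signal after compound pretreatment read as receptor desensitization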
Ga16 nonsel ant: nonselective Ga16 antagonism, counter-screen; 39% of 2,400 active; CHO-Ga16 ATP-induced calcium, Fluo-8 fluorescence; inhibition, % at 3 µM; shares compounds with TAAR1 agonist;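 active = inhibition above the plate's mean compound inhibition plus 3 SD, computed per plate, cut at about 22% in these data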
A number is an active result; 0 = inactive; - = not tested or not shown. Compounds with a hit are over-represented: about 4.6% of the library has one in this group of screens.

SMILES | TAAR1 agonist | GPR7 antagonist | OX1R antag-1 | TAAR1 antagonist | CHO parental Ca | OX1R antag-2 | TAAR1 ag confirm | Ga16 ag counter | TAAR1 desensitize | Ga16 nonsel ant
COc1ccc(CN(C(=O)c2snc(C(N)=O)c2N)C(C)C(=O)NCc2ccc(F)cc2)cc1 (centres undefined) | 0 | 0 | 0 | 0 | 0 | 0 | - | - | - | -
Cc1ccc(Nc2nc(N)c3ccccc3n2)cc1Cl | 49.5 | 0 | 0 | 0 | 0 | 0 | 82.5 | 24.2 | 74.6 | 0
COCCCNCCCOc1ccc(C(C)(C)c2ccccc2)cc1 | 0 | 0 | 0 | 0 | 0 | 0 | - | - | - | -
O=C(Nc1ccc(S(=O)(=O)N2CCOCC2)cc1)c1ccc([N+](=O)[O-])o1 | 0 | 0 | 0 | 0 | 0 | 0 | - | - | - | -
CN(Cc1ccccc1)C(=O)c1ccc(Nc2nc(C(N)Cc3ccc(C(F)(F)F)cc3)cs2)nc1 (centres undefined) | 64.1 | - | - | 74.9 | - | - | 58.9 | 29.9 | 62.9 | 69.7
Fc1ccc(F)c(NC(=S)NCCc2ccccc2)c1 | 0 | 0 | 0 | 0 | 0 | 0 | - | - | - | -
CC(C)(c1ccccc1)c1ccc(OCCCNCCO)cc1 | 53.0 | 0 | 0 | 0 | 0 | 0 | 84.7 | 41.0 | 0 | 0
COc1cccc(CNC(=O)[C@H]2CCCN2C(=O)[C@H]2CCCN2C(=O)c2cccc(F)c2)c1 | 0 | - | - | 0 | - | - | - | - | - | -
C=CCNc1nc(C(F)(F)F)nc2c1nnn2Cc1ccccc1Cl | 49.9 | 0 | 0 | 0 | 0 | 0 | 54.2 | 35.2 | 0 | 0
Cc1cc(OCCNCCO)cc(C)c1Cl | 0 | 0 | 0 | 0 | 0 | 0 | - | - | - | -
COc1cccc(-c2c(C(=O)N/N=C/c3ccsc3)nnn2-c2nonc2N)c1 | 128.8 | 0 | 0 | 0 | 0 | 0 | 145.0 | 105.8 | 72.2 | 29.1
CCOc1ccc(N2C(=O)c3ccc(C(=O)OCc4c(C)noc4C)cc3C2=O)cc1 | 0 | 0 | 0 | 0 | 0 | 0 | - | - | - | -
Fc1c(F)c(C(F)(F)F)c(F)c(F)c1N/N=C\c1cccs1 | 92.3 | 0 | 0 | 75.5 | 0 | 0 | 70.1 | 86.0 | 70.7 | 79.6
O=C(O)c1cc(N=Nc2c(O)ccc3ccccc23)cc(C(=O)O)c1 | 0 | 0 | - | 0 | - | - | - | - | - | -
COc1ccc(N=Cc2cc3c(cc2O)OC(N)=C(C#N)C3c2ccccc2)cc1 (centres undefined) | 0 | 0 | 0 | 0 | 0 | 0 | - | - | - | -
COc1ccc(-c2csc(C(O)c3ccc(F)c(F)c3)n2)cc1 (centres undefined) | 57.3 | - | - | 77.3 | - | - | 51.5 | 33.2 | 70.1 | 53.2
OC(CNC1CCCc2ccccc21)COc1ccc2ccccc2c1 (centres undefined) | 69 | 0 | 0 | 0 | 0 | 0 | 100 | 28 | 70 | 31
COCCNC(=O)c1ccc(C(=O)C(=O)c2ccccc2)cc1 | 0 | 0 | 0 | 0 | 0 | 0 | - | - | - | -
Fc1cc(F)c(C2SCCN2C(=S)Nc2cccc(C(F)(F)F)c2)c(F)c1 (centres undefined) | 66.3 | 0 | 0 | 0 | 0 | 0 | 51.8 | 31.0 | 56.1 | 38.4
O=C1CCCC(O)=C1N=Nc1c(Cl)cc(C(F)(F)F)cc1Cl | 0 | 0 | 0 | 0 | 0 | 0 | - | - | - | -
C=CCN=C1NC(c2ccc(Cl)cc2)C(C(=O)OC)=C(C)N1Cc1cccc(C(F)(F)F)c1 (centres undefined) | 65 | - | - | 75 | - | - | 76 | 47 | 89 | 72
Cc1onc(-c2ccccc2)c1C(=O)NCC1CCN(C(=O)C(=O)c2cccs2)CC1 | 0 | - | - | 0 | - | - | - | - | - | -

Compound activity: PubChem BioAssay, The Scripps Research Institute Molecular Screening Center
